In the library only some 2.6% were active in any assay of this set; here they are far more common.
PRMT1 FP inh = inhibitors of human PRMT1 | Q99873 | recombinant PRMT1, activity-based probe fluorescence polarization | inhibition, % at 2.79 µM | 1.3% of 370,000 active | AID 652257;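 active = inhibition above about 21% made by adding two undisclosed values, limit read from the data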
TDP2 inh = TDP2 (human) inhibition, absorbance primary screen. O95551. recombinant TDP2, T5PNP hydrolysis, p-nitrophenol absorbance 415 nm. inhibition, % at 12.8 µM. 0.34% of 370,000 active;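 active = inhibition above the mean of all tested compounds plus 3 SD, set per campaign, cut at about 25% in these data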
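Material: recombinant human TDP2; quantity: TDP2 enzyme at 120 nM final; medium: Tris-HCl pH 7.5 with MgCl2; compound: single concentration, 12.8 µM nominal, with 1% DMSO; incubation: 2 h enzyme incubation at 37 °C; signal: epi absorbance; measure: percent inhibition; benchmarks: high control without enzyme, low control DMSO plus TDP2; repeats: singlicate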
PAD4 inh = blocks human protein arginine deiminase 4 | inhibition, % at 6.36 µM | 0.41% of 330,000 active | recombinant PAD4, RCA probe fluorescence polarization;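 active = percent inhibition above a cutoff equal to the mean of all tested compounds plus 3 SD, cut at about 15% in these data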
GSTO1 counter = blocks human GSTO1 in RBBP9 counter-screen. inhibition, % at 5.96 µM. 1.1% of 300,000 active. recombinant GSTO1, activity-based probe fluorescence polarization;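 active = inhibition above the campaign mean inhibition plus 3 SD, cut at about 35% in these data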
Target sequence (P78417 whole entry, looked up): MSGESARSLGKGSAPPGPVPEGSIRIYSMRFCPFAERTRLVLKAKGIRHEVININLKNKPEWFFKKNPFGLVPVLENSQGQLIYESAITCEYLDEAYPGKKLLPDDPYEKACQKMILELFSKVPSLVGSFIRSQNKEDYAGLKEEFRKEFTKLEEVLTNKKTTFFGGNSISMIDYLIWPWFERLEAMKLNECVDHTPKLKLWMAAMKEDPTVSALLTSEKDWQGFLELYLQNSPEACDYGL
Apaf1 inhib = blocks human Apaf-1 apoptosome activity; reconstituted apoptosome caspase-3 activity, DEVD-Rh110 fluorescence; inhibition, % at 20 µM; 0.71% of 330,000 active; active = inhibition of at least 40% at 20 µM
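Material: reconstituted apoptosome with Apaf-1, cytochrome c, caspase-9, procaspase-3, dATP. Technique: Rh110 fluorescence intensity. Buffer or medium: pH 7.5 Hepes buffer with CHAPS, BSA, DTT. Times: 30 min plus 50 min, RT.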
PRMT1 inh conf = PRMT1 (human) inhibition, FP confirmation; shares compounds with PRMT1 FP inh; recombinant His-PRMT1, activity-based probe fluorescence polarization; inhibition, % at 2.79 µM; 42% of 3,300 active; AID 687036;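 active = mean inhibition across replicates above the hit cutoff derived for the earlier primary screen, cut at about 22% in these data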
Large screens that a line does not name were inactive (follow-up assays come after a bar, where shown).

Cc1cc(N2CCN(Cc3ccc4c(c3)OCO4)CC2)n2nc(C)nc2n1	none (no result: PAD4 inh, GSTO1 counter, Apaf1 inhib)
O=C(N/N=C1\CCc2ccccc21)c1ccccc1O	none
CCOC(=O)c1nn(-c2ccc(OC)cc2)c(=O)c2c(N)scc12	none
O=C(O)c1ccccc1-c1ccc(/C=C/c2cc(C(F)(F)F)[nH]c(=O)n2)o1	PRMT1 FP inh 29 (no result: PAD4 inh, GSTO1 counter) | PRMT1 inh conf 25
Cc1ccc(C2C(C(=O)c3ccco3)=C(O)C(=O)N2c2nnc(C)s2)cc1 (centres undefined)	PRMT1 FP inh 30 | PRMT1 inh conf inactive
O=C(CSc1nccn(-c2ccc(Br)cc2)c1=O)NC1CCCC1	none
C1CSC2(N1)C1CC3CC(C1)CC2C3 (centres undefined)	PRMT1 FP inh 51 | PRMT1 inh conf 35
O=C(/C=C/c1ccc([N+](=O)[O-])cc1)N(c1ccccn1)C1CCCCC1	PRMT1 FP inh 28 | PRMT1 inh conf inactive
CCCCNC(=O)C1CCCN1C(=O)NCc1ccccc1OC (centres undefined)	none (no result: PAD4 inh, GSTO1 counter, Apaf1 inhib)
COC(=O)/C=C1\OCc2cccc(C)c21	none (no result: PAD4 inh, GSTO1 counter, Apaf1 inhib)
COc1ccccc1N1CSC2=C(C#N)C(c3ccc(SC)cc3)CC(=O)N2C1 (centres undefined)	PRMT1 FP inh 39 | PRMT1 inh conf 64
O=c1c2ccccc2n(Cc2ccco2)n1[C@@H](Cc1ccccc1)Cn1cc(C2CCCC2)nn1	none (no result: PAD4 inh, GSTO1 counter, Apaf1 inhib)
CCc1ccc[n+](-c2[nH]c(=O)sc2/C=N/NC([S-])=Nc2ccccc2)c1	PRMT1 FP inh 87 | PRMT1 inh conf 40
O=C(Nc1c(-c2ccc(F)cc2)nc2ncccn12)c1ccc(F)cc1	none (no result: PAD4 inh, GSTO1 counter, Apaf1 inhib)
N#CC1=C(N)C(C#N)(C#N)[C@H](c2c(F)cccc2F)[C@H]2CC3(CC=C12)OCCO3	PRMT1 FP inh 26 | PRMT1 inh conf inactive
C=CCN1C(=O)[C@@H](CC(=O)NCCCOCCCC)[C@]2(C(=O)OC)CCCCC=C12	none (no result: PAD4 inh, GSTO1 counter, Apaf1 inhib)
Cc1c(Cl)cccc1NC(=O)CSc1sc2c(O)cc(=O)[nH]c2c1C#N	none
O=C(CCSc1ccc(Br)cc1)c1ccc(O)cc1	PRMT1 FP inh 31 | PRMT1 inh conf inactive
COc1cc(NS(=O)(=O)c2cn(C)cn2)cc(OC)c1	none
Nc1nc(SCC(=O)c2cc3ccccc3o2)n[nH]1	PRMT1 FP inh 71 | PRMT1 inh conf inactive
COc1ccccc1NC(=S)N1CCn2cccc2C1c1cccnc1 (centres undefined)	none
CCOc1ccc(-n2ccnc(SCC(=O)Nc3ccc(OC)cc3OC)c2=O)cc1	PRMT1 FP inh 27 | PRMT1 inh conf 27
CCOC(=O)C1=C(CSc2nc(-c3ccccc3)ccc2C#N)OC(N)=C(C#N)C1c1cccnc1 (centres undefined)	PRMT1 FP inh 41 | PRMT1 inh conf 26
CC1(C(=O)Nc2cnc3ccccc3c2)CCN1Cc1ccc(-c2ccccc2)o1 (centres undefined)	PRMT1 FP inh 34 (no result: PAD4 inh, GSTO1 counter, Apaf1 inhib) | PRMT1 inh conf inactive
OCCCc1nc2n(n1)C(c1cccs1)C=C(c1ccc(Br)cc1)N2 (centres undefined)	none (no result: PRMT1 FP inh, TDP2 inh)
COc1ccc(S(=O)(=O)N2CCN(C(=O)C3CCCO3)CC2)cc1 (centres undefined)	none
Cc1ccc(NC(=O)Cn2c(O)c(N=NS(=O)(=O)c3ccc(C)cc3)c3ccccc32)cc1	PRMT1 FP inh 29 | PRMT1 inh conf 23
CCCCNC(=O)c1nc(-c2cc3ccccc3[nH]2)oc1-c1ccccc1	none (no result: PAD4 inh, GSTO1 counter, Apaf1 inhib)
CCOC(=O)[C@]12CCCC=C1N(CCCOC)C(=O)[C@@H]2CC(=O)NCc1ccc(C)o1	none (no result: PAD4 inh, GSTO1 counter, Apaf1 inhib)
O=C(/C=C/c1ccc(Br)cc1)c1ccco1	none
O=C1NC(=S)SC1=C1CCCCCC1	PRMT1 FP inh 32 | PRMT1 inh conf inactive
CCCC1CCC2(CC1)CCC2OC(=S)Nc1ccc(Cl)cc1 (centres undefined)	none (no result: PAD4 inh, GSTO1 counter, Apaf1 inhib)
CC(C)c1nnc(N2C(=O)C(O)=C(C(=O)c3cccs3)C2c2ccccc2)s1 (centres undefined)	PRMT1 FP inh 79 (no result: PAD4 inh, GSTO1 counter, Apaf1 inhib) | PRMT1 inh conf 76
Cc1ccc(/C=C/C(=O)Nc2cccc3cccnc23)o1	PRMT1 FP inh 59 | PRMT1 inh conf 23
O=C(O)C1CC(=O)N(Cc2ccc3c(c2)OCO3)C1 (centres undefined)	none (no result: PRMT1 FP inh, TDP2 inh)
CCOC(=O)C(=C1Nc2ccccc2N1)n1c(-c2ccco2)nc2ccccc21	PRMT1 FP inh 29 (no result: PAD4 inh, GSTO1 counter, Apaf1 inhib) | PRMT1 inh conf 88

From PubChem
